Test results from ChEMBL document CHEMBL1143407, “In vivo efficacy and pharmacokinetics of voriconazole in an animal model of dermatophytosis” (Antimicrob Agents Chemother, 2007).
Values after ≈ are worked out from the molar mass of the structure shown.

Columns and labels:
[1] = Cmin in guinea pig skin biopsy specimen at 20 mg/kg/day, po after 3 hrs; type: ADME, organism-based, Cavia porcellus, Zone of skin; parameters: route oral; details: read-out: Cmin
Outline: (§1)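 Day 14: three infected guinea pigs received the twelfth 20 mg/kg oral gavage dose. Whole blood was drawn from the eye vein hourly from 1 h. 3-mm full-thickness punch biopsies were taken hourly from the lesion margin over 3 h. Blood was precipitated with acetonitrile. Biopsies were extracted 6 h in acetonitrile-ammonium phosphate with freeze-thaw cycles. Total drug was measured by isocratic RP-18 HPLC (LLOQ 0.2 μg/ml).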

Nannizzia nana = test: Antimicrobial activity against Microsporum nanum; type: functional
[2] = Drug level in guinea pig whole blood at 20 mg/kg/day, po after 3 hrs; type: ADME, organism-based, Cavia porcellus; parameters: route oral; details: read-out: Drug uptake; outline: as §1
[3] = Cmin in guinea pig whole blood at 20 mg/kg/day, po after 3 hrs; type: ADME, organism-based, Cavia porcellus; parameters: route oral; details: read-out: Cmin; outline: as §1
[4] = Cmax in guinea pig whole blood at 20 mg/kg/day, po after 3 hrs; type: ADME, organism-based, Cavia porcellus; parameters: dose 20 mg/kg/day, route oral; outline: as §1
[5] = Cmax in guinea pig skin at 20 mg/kg/day, po after 3 hrs; type: ADME, organism-based, Cavia porcellus, Zone of skin; parameters: dose 20 mg/kg/day, route oral; outline: as §1
[6] = Drug level in guinea pig interstitial fluid at 20 mg/kg/day, po after 3 hrs; type: ADME, organism-based, Cavia porcellus; parameters: route oral; details: read-out: Drug uptake
Outline: (§2)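 Day 14: the first three treated guinea pigs, infected and dosed as above, were studied under anesthesia. Dermal microdialysis catheters were placed in normal and inoculated skin and perfused with isotonic NaCl at 1 μl/min. Probes were calibrated beforehand by retrodialysis (5 and 10 μg/ml). Dialysates were collected every 30 min for 3 h after the twelfth 20 mg/kg oral dose. Unbound level = 100 × C_dialysate/RR, by isocratic RP-18 HPLC.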

[7] = Cmax in guinea pig interstitial fluid at 20 mg/kg/day, po after 3 hrs; type: ADME, organism-based, Cavia porcellus; parameters: dose 20 mg/kg/day, route oral; outline: as §2
Paraphyton cookei = test: Antimicrobial activity against Microsporum cookei; type: functional
Nannizzia gypsea = test: Antimicrobial activity against Microsporum gypseum; type: functional
Microsporum canis [8] = test: Antifungal activity against Microsporum canis infected in guinea pig dermatophytosis model assessed as colony count per specimen at 20 mg/kg/day, po after 7 days; type: functional
Outline: (§3)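 Female guinea pigs (418 to 482 g) were inoculated on shaved skin with M. canis clinical-isolate microconidia at about 8 × 10⁵ conidia/ml. Oral solution was given by gavage at 20 mg/kg/day on days 3 to 14; controls were untreated (n = 8 per group). Skin scrapings were cultured on SAB with cycloheximide/chloramphenicol for 28 days and CFU per specimen counted. Groups were compared by Wilcoxon two-sample test.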

Microsporum distortum = test: Antimicrobial activity against Microsporum distortum; type: functional
[9] = Drug level in guinea pig skin biopsy specimen at 20 mg/kg/day, po after 3 hrs; type: ADME, organism-based, Cavia porcellus, Zone of skin; parameters: route oral; details: read-out: Drug uptake; outline: as §1
Microsporum canis [10] = test: Antifungal activity against Microsporum canis infected in guinea pig dermatophytosis model assessed as colony count per specimen at 20 mg/kg/day, po after 3 days; type: functional; outline: as §3
[11] = Cmax in guinea pig skin biopsy specimen at 20 mg/kg/day, po after 3 hrs; type: ADME, organism-based, Cavia porcellus, Zone of skin; parameters: dose 20 mg/kg/day, route oral; outline: as §1
Microsporum canis [12] = test: Antimicrobial activity against Microsporum canis; type: functional
Outline: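 MIC was determined by CLSI M38-A broth dilution, modified to use 10⁵ CFU/ml inoculum and 10 days incubation at 25°C. The organism was a clinical M. canis isolate, tested in triplicate.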

Microsporum canis [13] = test: Antifungal activity against Microsporum canis infected in guinea pig dermatophytosis model assessed as colony count per specimen at 20 mg/kg/day, po administered 12 days measured after 14 days; type: functional; outline: as §3
Microsporum canis [14] = test: Antifungal activity against Microsporum canis infected in guinea pig dermatophytosis model assessed as colony count per specimen at 20 mg/kg/day, po administered 12 days measured after 17 days; type: functional; outline: as §3
Microsporum audouinii = test: Antimicrobial activity against Microsporum audouinii; type: functional

C[C@@H](c1ncncc1F)[C@](O)(Cn1cncn1)c1ccc(F)cc1F [VORICONAZOLE]
concentration at 3 h [1]: 9100 ng/g
MIC (Nannizzia nana): 0.01 µg/mL (≈ 0.0286 µM)
concentration at 3 h [2]: 6300 ng/mL
concentration at 3 h [3]: 4000 ng/mL
Cmax [4]: 7700 ng/mL
Cmax [5]: 28100 ng/g
concentration at 3 h [6]: 1400 ng/mL
Cmax [7]: 2000 ng/mL
MIC (Paraphyton cookei): 0.01 µg/mL (≈ 0.0286 µM)
MIC (Nannizzia gypsea): 0.01 µg/mL (≈ 0.0286 µM)
Activity (Microsporum canis [8]): 4.1
MIC (Microsporum distortum): 0.01 µg/mL (≈ 0.0286 µM)
concentration at 3 h [9]: 18300 ng/g
Activity (Microsporum canis [10]): 6.4
Cmax [11]: 35900 ng/g
MIC (Microsporum canis [12]): 0.25 µg/mL (≈ 0.716 µM)
Activity (Microsporum canis [13]): 0.3
Activity (Microsporum canis [14]): 0.2
MIC (Microsporum audouinii): 0.01 µg/mL (≈ 0.0286 µM)
